In ChEMBL document CHEMBL1629702, “Berberine-INF55 (5-nitro-2-phenylindole) hybrid antimicrobials: effects of varying the relative orientation of the berberine and INF55 components” (Antimicrob Agents Chemother, 2010):
Activity calls are given as the source filed them. The calls are words filed in the database; no cut-off is given here.

Legend:
[1] = biological target: T1, Quinolone resistance protein NorA (Staphylococcus aureus) (UniProt P0A0J7); experiment: Inhibition of NorA in Staphylococcus aureus 8325-4 assessed as ethidium bromide uptake at 3 uM by fluorescence assay
T1 sequence (whole entry): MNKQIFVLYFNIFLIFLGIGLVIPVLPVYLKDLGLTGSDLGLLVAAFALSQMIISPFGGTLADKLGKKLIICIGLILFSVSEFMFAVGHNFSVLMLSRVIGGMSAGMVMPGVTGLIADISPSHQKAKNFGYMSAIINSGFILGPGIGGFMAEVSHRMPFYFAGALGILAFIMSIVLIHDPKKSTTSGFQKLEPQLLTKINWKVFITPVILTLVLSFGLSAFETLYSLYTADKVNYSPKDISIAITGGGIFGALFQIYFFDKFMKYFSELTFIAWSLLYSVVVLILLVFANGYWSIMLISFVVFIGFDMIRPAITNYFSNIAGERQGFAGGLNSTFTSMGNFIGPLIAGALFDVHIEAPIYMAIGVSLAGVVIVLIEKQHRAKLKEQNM
Procedure, shortened: (§1)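 S. aureus was grown at 37°C to OD600 1.5, washed in PBS, then energised for 1 h at 37°C in PBS with 10 mM dextrose (OD ~0.8). Cells were washed and diluted to OD ~0.3 in PBS. Hybrid or INF55 was added before ethidium bromide, all at 3 μM. Fluorescence was read at ex 530/em 600 nm, with cell-free compound background subtracted. At least triplicate.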

Staphylococcus aureus [2] = experiment: Increase in ethidium bromide uptake in NorA-deficient Staphylococcus aureus K1758 at 3 uM by fluorescence assay; type: functional, organism-based; procedure, shortened: as §1
[3] = biological target: T1, Quinolone resistance protein NorA (Staphylococcus aureus); experiment: Inhibition of NorA in Staphylococcus aureus K2378 overexpressing NorA assessed as ethidium bromide uptake at 3 uM by fluorescence assay in presence of INF55; procedure, shortened: as §1
Staphylococcus aureus [4] = experiment: Antibacterial activity against NorA-deficient Staphylococcus aureus K1758 after 18 hrs by two fold serial dilution method; type: functional; conditions: K1758, 18 h
Procedure, shortened: (§2)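 Broth inoculated at 10⁵ cells/ml and serial 2-fold compound dilutions, run in triplicate. Incubated 18 h at 37°C, with growth read as absorbance at 600 nm. MIC is the lowest concentration giving complete growth inhibition.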

Staphylococcus aureus [5] = experiment: Antibacterial activity against Staphylococcus aureus K2378 overexpressing NorA after 18 hrs by two fold serial dilution method; type: functional; conditions: K2378, 18 h; procedure, shortened: as §2
Staphylococcus aureus [6] = experiment: Antibacterial activity against wild-type Staphylococcus aureus 8325-4 after 18 hrs by two fold serial dilution method; type: functional; conditions: 8325-4, 18 h; procedure, shortened: as §2
[7] = biological target: T1, Quinolone resistance protein NorA (Staphylococcus aureus); experiment: Inhibition of NorA in Staphylococcus aureus K2378 overexpressing NorA assessed as increase in ethidium bromide uptake at 3 uM by fluorescence assay in presence of INF55; procedure, shortened: as §1
[8] = biological target: T1, Quinolone resistance protein NorA (Staphylococcus aureus); experiment: Inhibition of NorA in Staphylococcus aureus 8325-4 assessed as increase in ethidium bromide uptake at 3 uM by fluorescence assay in presence of INF55; procedure, shortened: as §1
[9] = biological target: T1, Quinolone resistance protein NorA (Staphylococcus aureus); experiment: Inhibition of NorA in Staphylococcus aureus K2378 overexpressing NorA assessed as ethidium bromide uptake at 3 uM by fluorescence assay; procedure, shortened: as §1
Staphylococcus aureus [10] = experiment: Increase in ethidium bromide uptake in NorA-deficient Staphylococcus aureus K1758 at 3 uM by fluorescence assay in presence of INF55; type: functional, organism-based; procedure, shortened: as §1
Enterococcus faecalis [11] = experiment: Antibacterial activity against Enterococcus faecalis infected in Caenorhabditis elegans assessed as organism survival at 20 uM; type: functional, organism-based
Procedure, shortened: (§3)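 Gravid glp-4(bn2) sek-1(km4) adults were bleached for eggs, hatched at 15°C for 2 days, then grown on E. coli HB101 at 25°C for 52 h. Sterile adults were infected on E. faecalis MMH594 lawns (kanamycin 80 μg/ml) for 15 h at 15°C. Worms were sorted 15 per well into 20% BHI, 60% M9, kanamycin, nystatin and 1% DMSO, then kept 5 days at 26.3°C. Survival was scored from bright-field images, with median survival (LT50) as the read-out.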

[12] = biological target: T1, Quinolone resistance protein NorA (Staphylococcus aureus); experiment: Inhibition of NorA in Staphylococcus aureus K2378 overexpressing NorA assessed as accumulation of Berberine at 3 uM by fluorescence assay in presence of INF55
Procedure, shortened: (§4)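 S. aureus was grown at 37°C to OD600 1.5, washed, then energised for 1 h at 37°C in PBS with 10 mM dextrose. Cells were diluted to OD ~0.3 in PBS, and compounds (berberine ± INF55, or hybrids) were added at 3 μM each. DNA-binding fluorescence increase was followed at ex 355/em 517 nm, in arbitrary units, with background subtracted. At least three independent experiments.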

[13] = biological target: T1, Quinolone resistance protein NorA (Staphylococcus aureus); experiment: Inhibition of NorA in Staphylococcus aureus 8325-4 assessed as decrease in Berberine MIC
[14] = biological target: T1, Quinolone resistance protein NorA (Staphylococcus aureus); experiment: Inhibition of NorA in Staphylococcus aureus 8325-4 assessed as accumulation of compound at 3 uM by fluorescence assay; procedure, shortened: as §4
Staphylococcus aureus [15] = experiment: Antibacterial activity against NorA-deficient Staphylococcus aureus K1758 after 18 hrs by two fold serial dilution method in presence of INF55; type: functional, organism-based
[16] = biological target: T1, Quinolone resistance protein NorA (Staphylococcus aureus); experiment: Inhibition of NorA in Staphylococcus aureus 8325-4 assessed as assessed as accumulation of compound at 3 uM by fluorescence assay; procedure, shortened: as §4
[17] = biological target: T1, Quinolone resistance protein NorA (Staphylococcus aureus); experiment: Inhibition of NorA in Staphylococcus aureus K2378 overexpressing NorA assessed as accumulation of compound at 3 uM by fluorescence assay; procedure, shortened: as §4
[18] = biological target: T1, Quinolone resistance protein NorA (Staphylococcus aureus); experiment: Inhibition of NorA in Staphylococcus aureus 8325-4 assessed as accumulation of Berberine at 3 uM by fluorescence assay in presence of INF55; procedure, shortened: as §4
[19] = biological target: T1, Quinolone resistance protein NorA (Staphylococcus aureus); experiment: Inhibition of NorA in Staphylococcus aureus K2378 overexpressing NorA assessed as decrease in Berberine MIC
Staphylococcus aureus [20] = experiment: Cellular uptake in NorA-deficient Staphylococcus aureus K1758 assessed as accumulation of compound at 3 uM by fluorescence assay; type: ADME, organism-based; conditions: in vivo
Procedure, shortened: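 K1758 (ΔnorA) cells grown at 37°C to OD600 1.5, washed twice in PBS, then energized 1 h at 37°C with aeration in PBS plus 10 mM dextrose at OD ~0.8. Cells washed again and diluted to OD ~0.3 in PBS. Compound added at 3 μM. DNA-binding fluorescence read at ex 355/em 517 nm, cell-free background subtracted, arbitrary units; ≥3 independent experiments.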

Enterococcus faecalis [21] = experiment: Antibacterial activity against Enterococcus faecalis infected in Caenorhabditis elegans assessed as organism survival at 8.6 uM; type: functional, organism-based; procedure, shortened: as §3

COc1ccc2c(Cc3cccc(-c4cc5cc([N+](=O)[O-])ccc5[nH]4)c3)c3[n+](cc2c1OC)CCc1cc2c(cc1-3)OCO2
inhibition [1]: Active
Activity (Staphylococcus aureus [2]): Active
inhibition [3]: inactive
MIC (Staphylococcus aureus [4]): 20.1 µM
MIC (Staphylococcus aureus [5]): 20.1 µM
MIC (Staphylococcus aureus [6]): 20.1 µM
inhibition [7]: Active
inhibition [8]: Active
inhibition [9]: Active
Activity (Staphylococcus aureus [10]): Active
Activity (Enterococcus faecalis [11]): Active

COc1ccc2c(Cc3ccccc3-c3cc4cc([N+](=O)[O-])ccc4[nH]3)c3[n+](cc2c1OC)CCc1cc2c(cc1-3)OCO2
MIC (Staphylococcus aureus [4]): 9.4 µM
MIC (Staphylococcus aureus [5]): 18.8 µM
MIC (Staphylococcus aureus [6]): 9.4 µM

COc1ccc2cc3[n+](cc2c1OC)CCc1cc2c(cc1-3)OCO2.[Cl-] [BERBERINE CHLORIDE]
inhibition [12]: Active
Activity [13]: Active
inhibition [14]: inactive
MIC (Staphylococcus aureus [4]): 40 µM
Activity (Staphylococcus aureus [15]): Active
inhibition [16]: Active
inhibition [17]: inactive
MIC (Staphylococcus aureus [5]): > 650 µM
inhibition [18]: Active
MIC (Staphylococcus aureus [6]): 325 µM
Activity [19]: Active
Drug uptake (Staphylococcus aureus [20]): Active

CN[C@H](CC(C)C)C(=O)N[C@H]1C(=O)N[C@@H](CC(N)=O)C(=O)N[C@H]2C(=O)N[C@H]3C(=O)N[C@H](C(=O)N[C@H](C(=O)O)c4cc(O)cc(O)c4-c4cc3ccc4O)[C@H](O)c3ccc(c(Cl)c3)Oc3cc2cc(c3O[C@@H]2O[C@H](CO)[C@@H](O)[C@H](O)[C@H]2O[C@H]2C[C@](C)(N)[C@H](O)[C@H](C)O2)Oc2ccc(cc2Cl)[C@H]1O
Activity (Enterococcus faecalis [21]): Active

COc1ccc2c(Cc3ccc(-c4cc5cc([N+](=O)[O-])ccc5[nH]4)cc3)c3[n+](cc2c1OC)CCc1cc2c(cc1-3)OCO2
inhibition [1]: Active
Activity (Staphylococcus aureus [2]): Active
inhibition [3]: inactive
MIC (Staphylococcus aureus [4]): 20.1 µM
MIC (Staphylococcus aureus [5]): 40.2 µM
MIC (Staphylococcus aureus [6]): 40.2 µM
inhibition [7]: Active
inhibition [8]: Active
inhibition [9]: Active
Activity (Staphylococcus aureus [10]): Active
Activity (Enterococcus faecalis [11]): Active
